Activity calls are given as the source filed them. The calls are words filed in the database; no cut-off is given here.
Experiments:
HCT-15 [1] = assay: Antiproliferative activity against human HCT15 cells after 24 hrs by WST-1 assay; format: functional, cell-based; conditions: HCT-15, 24 h
In short: (§1)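 WST-1 viability assay. Cells seeded at 5 × 10^3 per well and grown 24 h, then given lissoclibadins at 0.1−40 μM (etoposide 1.0−100 μM) in triplicate for 24 h. WST-1 added and absorbance read 4 h later at 450 nm, background subtracted at 650 nm. Viability expressed as % of control; IC50 taken as 50% inhibition of viability. Three experiments, mean ± SD.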

HeLa S3 [2] = assay: Antiproliferative activity against human HeLaS3 cells after 24 hrs by WST-1 assay; format: functional, cell-based; conditions: HeLa S3, 24 h; in short: as §1
HCT-15 [3] = assay: Antitumor activity against human HCT15 cells xenografted in BALB/c nu/nu athymic mouse assessed as tumor growth inhibition at 5 mg/kg administered intratumorally on day 0, 2, 4, 6, 8 and 10 measured up to 28 days; format: functional, organism-based
In short: (§2)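 Female 6-week-old Balb/c nu/nu mice injected subcutaneously in the lower back with HCT-15 cells (1 × 10^8/mL) mixed 1:1 with Matrigel. Once tumors reached 50−100 mm3 (day 0), mice were randomized, 6 per group. Dosing was intratumoral in PBS with 5% DMSO and 5% glucose on days 0, 2, 4, 6, 8 and 10; controls received vehicle. Tumor volume (L×W×D×π/6) and body weight measured every other day to day 28.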

HeLa S3 [4] = assay: Antiproliferative activity against human HeLaS3 cells assessed as effect on cell morphology after 24 hrs by light microscopic analysis; format: functional, cell-based
In short: (§3)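 Cancer cells treated with 0−10 μM and examined by light microscopy for changes in cell adhesion and morphology.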

HeLa S3 [5] = assay: Antiproliferative activity against human HeLaS3 cells assessed as nuclear chromatin condensation at 10 uM after 24 hrs by Hoechst-33258 staining-based fluorescent microscopic analysis; format: functional, cell-based
In short: (§4)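 Cells at 5 × 10^4 cells/mL precultured 24 h, then treated 24 h (HCT-15 at 5 μM; HeLa-S3, MCF-7, NCI-H28 at 10 μM). Cells trypsinized, washed in PBS, fixed in 1.0% paraformaldehyde at 4 °C for 15 min, stained with 1 mg/mL Hoechst-33258 at 4 °C for 15 min. After washing, mounted in antifade reagent and examined by fluorescence microscopy.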

NCI-H28 [6] = assay: Antiproliferative activity against human NCI-H28 cells after 24 hrs by WST-1 assay; format: functional, cell-based; conditions: NCI-H28, 24 h; in short: as §1
HCT-15 [7] = assay: Antiproliferative activity against human HCT15 cells assessed as effect on cell adhesion after 24 hrs by light microscopic analysis; format: functional, cell-based; in short: as §3
HCT-15 [8] = assay: Induction of apoptosis in human HCT15 cells assessed as effect on cell adhesion at 5 uM in presence of pan-caspase inhibitor z-VAD-fmk by light microscopic analysis; format: functional, cell-based
NCI-H28 [9] = assay: Antiproliferative activity against human NCI-H28 cells assessed as effect on cell morphology up to 10 uM after 24 hrs by light microscopic analysis; format: functional, cell-based; in short: as §3
NCI-H28 [10] = assay: Antiproliferative activity against human NCI-H28 cells assessed as effect on cell morphology after 24 hrs by light microscopic analysis; format: functional, cell-based; in short: as §3
HCT-15 [11] = assay: Induction of apoptosis in human HCT15 cells at 5 uM after 12 hrs in presence of caspase-9 inhibitor z-LEHD-fmk by annexin V-FITC/propidium iodide staining-based flow cytometric analysis; format: functional, cell-based
In short: (§5)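 HCT-15 cells at 5 × 10^4 cells/mL precultured 24 h, then given z-VAD-fmk, z-IETD-fmk or z-LEHD-fmk at 50 μM for 30 min before 5.0 μM compound in DMSO (DMSO final 0.1%). Annexin V-FITC/PI staining read by flow cytometry. Three independent experiments, mean ± SD; one-way ANOVA with Bonferroni post hoc tests.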

HCT-15 [12] = assay: Antiproliferative activity against human HCT15 cells assessed as nuclear chromatin condensation at 5 uM after 24 hrs by Hoechst-33258 staining-based fluorescent microscopic analysis; format: functional, cell-based; in short: as §4
HCT-15 [13] = assay: Induction of apoptosis in human HCT15 cells assessed as effect on cell morphology at 5 uM in presence of pan-caspase inhibitor z-VAD-fmk by light microscopic analysis; format: functional, cell-based
HCT-15 [14] = assay: Antiproliferative activity against human HCT15 cells assessed as effect on cell adhesion up to 10 uM after 24 hrs by light microscopic analysis; format: functional, cell-based; in short: as §3
Mus musculus = assay: Toxicity in BALB/c nu/nu athymic mouse xenografted with human HCT15 cells assessed as body weight loss at 5 to 25 mg/kg administered intratumorally treated on day 0, 2, 4, 6, 8 and 10 measured every second day for 28 days; format: organism-based; conditions: in vivo, other, 672 h; in short: as §2
NCI-H28 [15] = assay: Antiproliferative activity against human NCI-H28 cells assessed as nuclear chromatin condensation at 10 uM after 24 hrs by Hoechst-33258 staining-based fluorescent microscopic analysis; format: functional, cell-based; in short: as §4
HCT-15 [16] = assay: Induction of apoptosis in human HCT15 cells at 5 uM after 12 hrs in presence of caspase-8 inhibitor z-IETD-fmk by annexin V-FITC/propidium iodide staining-based flow cytometric analysis; format: functional, cell-based; in short: as §5
HeLa S3 [17] = assay: Antiproliferative activity against human HeLaS3 cells assessed as fragmentation of nuclei at 10 uM after 24 hrs by Hoechst-33258 staining-based fluorescent microscopic analysis; format: functional, cell-based; in short: as §4
HeLa S3 [18] = assay: Antiproliferative activity against human HeLaS3 cells assessed as effect on cell adhesion after 24 hrs by light microscopic analysis; format: functional, cell-based; in short: as §3
NCI-H28 [19] = assay: Antiproliferative activity against human NCI-H28 cells assessed as nuclear fragmentation at 10 uM after 24 hrs by Hoechst-33258 staining-based fluorescent microscopic analysis; format: functional, cell-based; in short: as §4
HCT-15 [20] = assay: Induction of apoptosis in human HCT15 cells assessed as effect on cell adhesion at 5 uM in presence of caspase-8 inhibitor z-IETD-fmk by light microscopic analysis; format: functional, cell-based
HeLa S3 [21] = assay: Antiproliferative activity against human HeLaS3 cells assessed as effect on cell morphology up to 10 uM after 24 hrs by light microscopic analysis; format: functional, cell-based; in short: as §3
HeLa S3 [22] = assay: Antiproliferative activity against human HeLaS3 cells assessed as effect on cell adhesion up to 10 uM after 24 hrs by light microscopic analysis; format: functional, cell-based; in short: as §3
HCT-15 [23] = assay: Induction of apoptosis in human HCT15 cells assessed as effect on cell morphology at 5 uM in presence of caspase-8 inhibitor z-IETD-fmk by light microscopic analysis; format: functional, cell-based
MCF7 [24] = assay: Antiproliferative activity against human MCF7 cells after 24 hrs by WST-1 assay; format: functional, cell-based; conditions: MCF7, 24 h; in short: as §1
MCF7 [25] = assay: Antiproliferative activity against human MCF7 cells assessed as effect on cell adhesion after 24 hrs by light microscopic analysis; format: functional, cell-based; in short: as §3
MCF7 [26] = assay: Antiproliferative activity against human MCF7 cells assessed as effect on cell morphology up to 10 uM after 24 hrs by light microscopic analysis; format: functional, cell-based; in short: as §3
HCT-15 [27] = assay: Induction of apoptosis in human HCT15 cells assessed as effect on cell morphology at 5 uM in presence of caspase-9 inhibitor z-LEHD-fmk by light microscopic analysis; format: functional, cell-based
HCT-15 [28] = assay: Antiproliferative activity against human HCT15 cells assessed as effect on cell morphology after 24 hrs by light microscopic analysis; format: functional, cell-based; in short: as §3
HCT-15 [29] = assay: Induction of apoptosis in human HCT15 cells at 5 uM after 12 hrs in presence of pan-caspase inhibitor z-VAD-fmk by annexin V-FITC/propidium iodide staining-based flow cytometric analysis (reference value: 64%); format: functional; in short: as §5
HCT-15 [30] = assay: Induction of apoptosis in human HCT15 cells assessed as early apoptotic cells at 5 uM after 24 hrs by annexin V-FITC/propidium iodide staining-based flow cytometric analysis relative to control; format: functional
In short: (§6)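 HCT-15 cells at 5 × 10^4 cells/mL precultured 24 h, then given 5.0 μM in DMSO or DMSO alone (final 0.1%) for 3, 6, 12 or 24 h. Adherent cells trypsinized, pooled, stained with annexin V-FITC and PI, and analysed by flow cytometry. Early apoptosis = annexin V+/PI−; late = annexin V+/PI+. Three independent experiments, mean ± SD.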

MCF7 [31] = assay: Antiproliferative activity against human MCF7 cells assessed as effect on cell morphology after 24 hrs by light microscopic analysis; format: functional, cell-based; in short: as §3
MCF7 [32] = assay: Antiproliferative activity against human MCF7 cells assessed as effect on cell adhesion up to 10 uM after 24 hrs by light microscopic analysis; format: functional, cell-based; in short: as §3
HCT-15 [33] = assay: Induction of apoptosis in human HCT15 cells assessed as early apoptotic cells at 5 uM after 12 hrs by annexin V-FITC/propidium iodide staining-based flow cytometric analysis relative to control; format: functional; in short: as §6
HCT-15 [34] = assay: Antiproliferative activity against human HCT15 cells assessed as effect on cell morphology up to 10 uM after 24 hrs by light microscopic analysis; format: functional, cell-based; in short: as §3
HCT-15 [35] = assay: Antitumor activity against human HCT15 cells xenografted in BALB/c nu/nu athymic mouse assessed as tumor growth inhibition at 25 mg/kg/day administered intratumorally on day 0, 2, 4, 6, 8 and 10 measured on day 28 post dose relative to control; format: functional; conditions: read-out: TGI; in short: as §2
NCI-H28 [36] = assay: Antiproliferative activity against human NCI-H28 cells assessed as effect on cell adhesion up to 10 uM after 24 hrs by light microscopic analysis; format: functional, cell-based; in short: as §3
NCI-H28 [37] = assay: Antiproliferative activity against human NCI-H28 cells assessed as effect on cell adhesion after 24 hrs by light microscopic analysis; format: functional, cell-based; in short: as §3
HCT-15 [38] = assay: Induction of apoptosis in human HCT15 cells assessed as early apoptotic cells at 5 uM after 6 hrs by annexin V-FITC/propidium iodide staining-based flow cytometric analysis relative to control; format: functional; in short: as §6
HCT-15 [39] = assay: Antiproliferative activity against human HCT15 cells assessed as fragmentation of nuclei at 5 uM after 24 hrs by Hoechst-33258 staining-based fluorescent microscopic analysis; format: functional, cell-based; in short: as §4
HCT-15 [40] = assay: Induction of apoptosis in human HCT15 cells assessed as early apoptotic cells at 5 uM after 3 hrs by annexin V-FITC/propidium iodide staining-based flow cytometric analysis relative to control; format: functional; in short: as §6
MCF7 [41] = assay: Antiproliferative activity against human MCF7 cells assessed as fragmentation of nuclei at 10 uM after 24 hrs by Hoechst-33258 staining-based fluorescent microscopic analysis; format: functional, cell-based; in short: as §4
MCF7 [42] = assay: Antiproliferative activity against human MCF7 cells assessed as nuclear chromatin condensation at 10 uM after 24 hrs by Hoechst-33258 staining-based fluorescent microscopic analysis; format: functional, cell-based; in short: as §4
HCT-15 [43] = assay: Induction of apoptosis in human HCT15 cells assessed as effect on cell adhesion at 5 uM in presence of caspase-9 inhibitor z-LEHD-fmk by light microscopic analysis; format: functional, cell-based
HCT-15 [44] = assay: Induction of apoptosis in human HCT15 cells assessed as late apoptotic cells at 5 uM by annexin V-FITC/propidium iodide staining-based flow cytometric analysis; format: functional, cell-based; conditions: TDE = time-dependent effect; in short: as §6

COc1cc(CCN(C)C)c2sc3c(O)c(OC)cc(CCN(C)C)c3ssc2c1O [LISSOCLIBADIN 4]
IC50 (HCT-15 [1]): 17.2 µM | IC50 (HeLa S3 [2]): 17.8 µM

COc1c(OC)c2c(c(CCN(C)C)c1SC)SSc1c(CCN(C)C)c(SC)c(OC)c(OC)c1Sc1c(OC)c(OC)c(SC)c(CCN(C)C)c1S2 [LISSOCLIBADIN 1]
TGI (HCT-15 [3]): inactive | Activity (HeLa S3 [4]): Dose-dependent effect | Activity (HeLa S3 [5]): Active | IC50 (NCI-H28 [6]): 7.1 µM | IC50 (HCT-15 [1]): 4 µM | Activity (HCT-15 [7]): Dose-dependent effect | Activity (HCT-15 [8]): Active | Activity (NCI-H28 [9]): Active | Activity (NCI-H28 [10]): Dose-dependent effect | Activity (HCT-15 [11]): Active | Activity (HCT-15 [12]): Active | Activity (HCT-15 [13]): Active | Activity (HCT-15 [14]): Active | Activity (Mus musculus): Non-Toxic | Activity (NCI-H28 [15]): Active | Activity (HCT-15 [16]): Active | Activity (HeLa S3 [17]): Active | Activity (HeLa S3 [18]): Dose-dependent effect | Activity (NCI-H28 [19]): Active | Activity (HCT-15 [20]): Active | Activity (HeLa S3 [21]): Active | Activity (HeLa S3 [22]): Active | Activity (HCT-15 [23]): Active | IC50 (MCF7 [24]): 7.6 µM | Activity (MCF7 [25]): Dose-dependent effect | Activity (MCF7 [26]): Active | Activity (HCT-15 [27]): Active | Activity (HCT-15 [28]): Dose-dependent effect | Activity (HCT-15 [29]): 11% | Activity (HCT-15 [30]): 40% | IC50 (HeLa S3 [2]): 6.3 µM | Activity (MCF7 [31]): Dose-dependent effect | Activity (MCF7 [32]): Active | Activity (HCT-15 [33]): 43% | Activity (HCT-15 [34]): Active | inhibition in vivo at 25 mg/kg/day (HCT-15 [35]): 60% | Activity (NCI-H28 [36]): Active | Activity (NCI-H28 [37]): Dose-dependent effect | Activity (HCT-15 [38]): 37% | Activity (HCT-15 [39]): Active | Activity (HCT-15 [40]): 11% | Activity (MCF7 [41]): Active | Activity (MCF7 [42]): Active | Activity (HCT-15 [43]): Active | Activity (HCT-15 [44]): Tde
